Published values pooled from the literature.
Each line is one published result; the experiments were not run side by side.
Target: Serine/threonine-protein kinase Nek6 (NEK6, Homo sapiens, UniProt Q9HC98)

Compound | assay | setting | measurement | result
Cc1nn(C)cc1-c1nc2c(N3CCN(Cc4ccc(Cl)cc4)CC3)c(Cl)cnc2[nH]1 | binding, competition with immobilised ligand | 1 µM | remaining binding | 100%
O=c1[nH]c2ccccc2n1C1CCN(Cc2ccc(-c3[nH]c4cc5ncnc5cc4nc3-c3ccccc3)cc2)CC1 | cell-free assay | 0.5 µM | remaining signal | 98.2%
Nc1ncc(-c2nc(N3CCOCC3)nc(N3CCOCC3)n2)c(C(F)F)n1 | binding, competition with immobilised ligand | 10 µM | remaining binding | 100%
COc1ncccc1-c1cnn2ccc(N3CCN(C(=O)OC(C)C)CC3)nc12 | binding, competition with immobilised ligand | 1 µM | remaining binding | 68%
N#CC1(c2ccccn2)CCN(Cc2cc(C(=O)O)c(=O)n3ccccc23)CC1 | cell-free assay, competition with immobilised ligand | 1 µM | remaining binding | 100%
Cn1cc(-c2cccc(N3CCc4c(sc5c4CC(C)(C)C5)C3=O)c2CO)cc(Nc2ccncn2)c1=O | enzyme activity, inhibitor | 1 µM | inhibition | 4%
Cn1cncc1[C@](O)(COc1ccc(C#N)cc1-c1ccc(OC(F)(F)F)cc1)c1ccc(C#N)cc1 | cell-free assay, competition with immobilised ligand | 1 µM | remaining binding | 95%
Cn1cc(-c2cc(F)cc(N3CCn4c(cc5c4CCCC5)C3=O)c2CO)cc(Nc2ccc(N3CCN(C4COC4)CC3)cn2)c1=O | enzyme activity, inhibitor | 0.1 µM | inhibition | 6%
COc1cc(Nc2ncc(F)c(Nc3ccc4c(n3)NC(=O)C(C)(C)O4)n2)cc(OC)c1OC | binding, competition with immobilised ligand | 10 µM | inhibition | 100%
O=C1Nc2ccc3ncsc3c2/C1=C/c1cnc[nH]1 | enzyme activity, inhibitor | 0.5 µM | remaining activity | 93.2%
